# Laboratory results reported in ChEMBL document CHEMBL1938298, “Synthesis and characterization of [¹²⁵I]2-iodo N-[(S)-{(S)-1-methylpiperidin-2-yl}(phenyl)methyl]3-trifluoromethyl-benzamide as novel imaging probe for glycine transporter 1” (Bioorg Med Chem, 2011).
# The source made the active and inactive calls. No cut-off for these calls is given here.
# Assays:
# [1] = tested on: Mus musculus; test: In vivo binding affinity to GlyT1 in ddY mouse brain hippocampus at 200 kBq, iv after 60 mins by autoradiography relative to control; type: functional, organism-based; conditions: tested as the 125I-labelled form
# Outline: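 Ex vivo autoradiography in mice given 200 kBq [125I]tracer i.v. and killed at 60 min. Brains were removed, frozen on dry ice and cut into 20 µm sagittal cryosections, which were exposed to an imaging plate for 7 days. Regional signal was quantified as PSL/mm² (n = 5) and compared to control by Kruskal–Wallis with Dunn's post-test.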
# [2] = target: T1, Sodium- and chloride-dependent glycine transporter 1 (Rattus norvegicus) (UniProt P28572); test: Binding affinity to GlyT1 in rat brain cerebellar gray matter at 0.03 to 0.04 nM preincubated for 20 mins in binding buffer before compound addition measured after 30 mins by autoradiography relative to control; type: tissue-based; conditions: tested as the 125I-labelled form
# T1 sequence (whole entry): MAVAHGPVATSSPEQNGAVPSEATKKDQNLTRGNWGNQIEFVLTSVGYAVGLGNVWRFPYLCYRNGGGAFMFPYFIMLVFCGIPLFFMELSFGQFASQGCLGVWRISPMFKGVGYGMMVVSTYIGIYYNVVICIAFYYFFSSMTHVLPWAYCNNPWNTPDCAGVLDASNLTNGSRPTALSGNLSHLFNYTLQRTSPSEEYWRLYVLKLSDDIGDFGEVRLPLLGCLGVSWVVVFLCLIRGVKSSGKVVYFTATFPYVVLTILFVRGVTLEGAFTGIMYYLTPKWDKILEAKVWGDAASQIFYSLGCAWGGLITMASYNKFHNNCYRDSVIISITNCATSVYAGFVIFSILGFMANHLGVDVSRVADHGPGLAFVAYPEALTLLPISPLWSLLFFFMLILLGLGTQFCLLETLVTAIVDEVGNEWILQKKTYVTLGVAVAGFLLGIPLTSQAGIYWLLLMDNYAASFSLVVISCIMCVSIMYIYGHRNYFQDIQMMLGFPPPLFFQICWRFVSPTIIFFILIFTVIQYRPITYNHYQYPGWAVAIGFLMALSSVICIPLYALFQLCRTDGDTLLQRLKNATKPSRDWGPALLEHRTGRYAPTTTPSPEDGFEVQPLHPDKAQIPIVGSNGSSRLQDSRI
# [3] = tested on: Mus musculus; test: In vivo binding affinity to GlyT1 in ddY mouse brain cerebellum at 33.3 kBq, iv after 30 mins in presence of SSR504734 2 mg/kg, iv administered 15 mins prior to compound administration relative to control; type: functional, organism-based; set-up: dose 2 mg/kg; conditions: tested as the 125I-labelled form
# Outline: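 Blocking study in male ddY mice (6 weeks, 30–35 g). The blocker (2 mg/kg in 30% DMSO/saline) was injected i.v. 15 min before about 33.3 kBq [125I]tracer i.v.; mice were killed at 30 or 60 min. Brains were divided into cortex, corpus callosum, hippocampus, thalamus, midbrain, medulla and cerebellum, weighed and gamma-counted as % dose/g. Values are mean ± SD, n = 5–6, compared to control by Kruskal–Wallis with Dunn's post-test.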
# [4] = target: T1, Sodium- and chloride-dependent glycine transporter 1 (Rattus norvegicus); test: Binding affinity to GlyT1 in rat brain striatum at 0.03 to 0.04 nM preincubated for 20 mins in binding buffer before compound addition measured after 30 mins by autoradiography in presence of 0.01 mM GlyT1 inhibitor SSR504734 relative to control; type: tissue-based; conditions: tested as the 125I-labelled form
# [5] = target: T2, Sodium- and chloride-dependent glycine transporter 1 (Homo sapiens) (UniProt P48067); test: Ratio of compound IC50 to ALX5407 IC50 for human GlyT1
# T2 sequence (whole entry): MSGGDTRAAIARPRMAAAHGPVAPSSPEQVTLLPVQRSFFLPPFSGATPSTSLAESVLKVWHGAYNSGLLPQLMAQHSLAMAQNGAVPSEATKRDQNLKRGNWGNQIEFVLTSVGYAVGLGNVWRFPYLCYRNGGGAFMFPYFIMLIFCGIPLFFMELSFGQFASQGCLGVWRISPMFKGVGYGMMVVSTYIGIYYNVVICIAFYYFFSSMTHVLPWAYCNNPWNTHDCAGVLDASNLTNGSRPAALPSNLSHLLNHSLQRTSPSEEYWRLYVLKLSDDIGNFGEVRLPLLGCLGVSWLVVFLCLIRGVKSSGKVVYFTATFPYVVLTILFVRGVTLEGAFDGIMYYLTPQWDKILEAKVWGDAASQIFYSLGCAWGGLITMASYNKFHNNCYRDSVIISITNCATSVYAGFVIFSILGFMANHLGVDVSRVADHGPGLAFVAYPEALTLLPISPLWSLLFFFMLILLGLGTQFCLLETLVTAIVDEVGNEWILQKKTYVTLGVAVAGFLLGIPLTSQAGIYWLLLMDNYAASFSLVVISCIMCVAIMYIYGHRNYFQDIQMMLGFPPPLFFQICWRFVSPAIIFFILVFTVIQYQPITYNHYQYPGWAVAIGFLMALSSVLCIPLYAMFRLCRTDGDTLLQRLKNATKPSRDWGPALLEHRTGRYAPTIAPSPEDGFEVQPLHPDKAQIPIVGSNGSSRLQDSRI
# [6] = target: T1, Sodium- and chloride-dependent glycine transporter 1 (Rattus norvegicus); test: Binding affinity to GlyT1 in rat brain cerebral cortex at 0.03 to 0.04 nM preincubated for 20 mins in binding buffer before compound addition measured after 30 mins by autoradiography in presence of 0.01 mM GlyT2 inhibitor ORG25543 relative to control; type: tissue-based; conditions: tested as the 125I-labelled form
# Outline: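 Rat brain sagittal sections (20 µm) preincubated 20 min at 25 °C in Tris-HCl buffer pH 7.5 (NaCl, KCl, MgCl2, CaCl2), then 30 min at 25 °C with [125I] tracer (100 kBq, 0.03–0.04 nM) plus competitor (10 µM; glycine 1 or 10 mM). Cold washes, imaging plate 3 days, ROI PSL minus background per mm². % control from ≥triplicate slices, three rats.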
# [7] = target: T1, Sodium- and chloride-dependent glycine transporter 1 (Rattus norvegicus); test: Binding affinity to GlyT1 in rat brain striatum at 0.03 to 0.04 nM preincubated for 20 mins in binding buffer before compound addition measured after 30 mins by autoradiography in presence of GlyT1 inhibitor N-Me-SSR504734 relative to control; type: tissue-based; conditions: tested as the 125I-labelled form
# [8] = tested on: Mus musculus; test: In vivo binding affinity to GlyT1 in ddY mouse brain medullary region at 33.3 kBq, iv after 30 mins in presence of SSR504734 2 mg/kg, iv administered 15 mins prior to compound administration relative to control; type: functional, organism-based; set-up: dose 2 mg/kg; conditions: Medulla of organ, tested as the 125I-labelled form
# [9] = tested on: Nucleic Acid; test: Ratio of drug level in brain to blood in ddY mouse at 11.1 kBq, iv after 60 min by gamma counting; type: ADME, organism-based; conditions: 1 h
# [10] = tested on: Blood; test: Drug uptake in ddY mouse blood at 11.1 kBq, iv after 30 min by gamma counting; type: ADME, organism-based; conditions: in vivo, 0.5 h
# Outline: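 Male ddY mice (6 weeks, 30–35 g) received about 11.1 kBq [125I]tracer in 0.1 mL i.v. via tail vein. Killed at set times, organs dissected and weighed, radioactivity gamma counted. Reported as % injected dose/g tissue, mean ± SD, n = 5–6.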
# [11] = tested on: Mus musculus; test: In vivo binding affinity to GlyT1 in ddY mouse brain medullary region at 33.3 kBq, iv after 30 mins in presence of nonradioactive compound 2 mg/kg, iv administered 15 mins prior to compound administration relative to control; type: functional, Medulla of organ
# [12] = tested on: Nucleic Acid; test: Ratio of drug level in brain to blood in ddY mouse at 11.1 kBq, iv after 0.5 min by gamma counting; type: ADME, organism-based
Structure (SMILES),Activity [1],Activity [2],Activity [3],Activity [4] [%],Ratio IC50 [5],Activity [6] [%],Activity [7] [%],Activity [8],Ratio [9],Drug uptake [10] [% ID/g],Activity [11] [%],Ratio [12]
CN1CCCC[C@H]1[C@@H](NC(=O)c1cccc(C(F)(F)F)c1I)c1ccccc1,inactive,inactive,inactive,50.2,6,95.1,32.2,inactive,,,,
CN1CCCC[C@H]1[C@@H](NC(=O)c1cccc(C(F)(F)F)c1[125I])c1ccccc1,,,,,,,,,2.32,0.9,53,0.38
